Test results as given in ChEMBL document CHEMBL5154946, “Optimization of Peptide Linker-Based Fluorescent Ligands for the Histamine H1 Receptor” (J Med Chem, 2022).
Active and inactive are the calls of the source. No cut-off for these calls is given here. Square brackets hold non-standard residues; d marks the D form. Peptide text beside a SMILES is read from it. * marks the point of attachment. X1 = O=C(COc1ccc(/C=C/C2=[N+]3C(=Cc4ccc(-c5cccs5)n4[B-]3(F)F)C=C2)cc1)*; Propanoyl(3-Pip(4-O-2-BnPh)) = O=C(CCN1CCC(Oc2ccccc2Cc2ccccc2)CC1)*; X3 = Cc1cc(C)n2c1C=C1C=CC(/C=C/c3ccc(OCC(=O)*)cc3)=[N+]1[B-]2(F)F; BODIPY(FL) = CC1=CC(C)=[N+]2C1=Cc1ccc(CCC(=O)*)n1[B-]2(F)F; X2 = O=C(CCC1=[N+]2C(=Cc3ccc(-c4cccs4)n3[B-]2(F)F)C=C1)*; βAla = NCCC(=O)O

How the values were obtained:
Histamine H1 receptor [1] = target: T1, Histamine H1 receptor (Homo sapiens, UniProt P35367); test: Binding affinity to human H1R expressed in CHO cells using Fluo-4AM as substrate incubated for 1 hrs by calcium mobilization assay based fluorometric analysis; format: cell-based; settings: filed as antagonist
T1 sequence (P35367 whole entry): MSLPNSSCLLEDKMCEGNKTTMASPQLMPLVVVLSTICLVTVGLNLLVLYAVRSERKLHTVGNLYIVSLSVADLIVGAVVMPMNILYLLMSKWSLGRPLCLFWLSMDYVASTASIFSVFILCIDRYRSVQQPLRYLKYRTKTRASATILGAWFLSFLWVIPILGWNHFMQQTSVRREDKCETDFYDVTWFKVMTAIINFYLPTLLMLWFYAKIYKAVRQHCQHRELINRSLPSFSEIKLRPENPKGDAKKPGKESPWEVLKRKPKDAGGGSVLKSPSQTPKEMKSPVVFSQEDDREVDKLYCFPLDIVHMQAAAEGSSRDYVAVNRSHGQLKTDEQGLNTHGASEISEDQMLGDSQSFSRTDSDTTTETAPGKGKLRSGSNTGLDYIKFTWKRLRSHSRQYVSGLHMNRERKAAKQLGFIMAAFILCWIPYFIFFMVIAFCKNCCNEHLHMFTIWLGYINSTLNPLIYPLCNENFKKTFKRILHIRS

Histamine H1 receptor [2] = target: T1, Histamine H1 receptor; test: Binding affinity to human H1R expressed in CHO cells assessed as shift in histamine-mediated calcium response at 1 uM using Fluo-4AM as a substrate incubated for 1 hrs by calcium mobilization assay based fluorometric analysis; format: cell-based; settings: filed as antagonist
[3] = target: Histamine H4 receptor (Homo sapiens) (UniProt Q9H3N8); test: Binding affinity to NLuc-tagged human H4R expressed in HEK293T cell homogenates at 1 uM using NanoGlo as substrate preincubated for 2 hrs followed by substrate addition measured after 5 min in presence of clobenpropit by NanoBRET saturation binding assay; settings: filed as antagonist, time 125.0 min
Histamine H4 receptor (Homo sapiens), sequence (Q9H3N8 whole entry): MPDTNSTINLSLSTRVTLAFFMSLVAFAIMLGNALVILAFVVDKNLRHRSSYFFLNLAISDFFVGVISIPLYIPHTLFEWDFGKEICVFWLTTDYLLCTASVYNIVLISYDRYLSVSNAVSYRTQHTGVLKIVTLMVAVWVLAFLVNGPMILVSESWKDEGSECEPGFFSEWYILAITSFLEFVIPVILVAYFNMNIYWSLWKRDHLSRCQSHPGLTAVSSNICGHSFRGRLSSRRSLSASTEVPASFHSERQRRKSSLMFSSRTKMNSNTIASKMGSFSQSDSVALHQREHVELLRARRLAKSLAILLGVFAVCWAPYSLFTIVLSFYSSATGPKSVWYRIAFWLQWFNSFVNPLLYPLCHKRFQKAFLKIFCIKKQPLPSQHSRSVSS

[4] = target: Histamine H3 receptor (Homo sapiens) (UniProt Q9Y5N1); test: Binding affinity to NLuc-tagged human H3R expressed in HEK293T cell homogenates at 1 uM using NanoGlo as substrate preincubated for 2 hrs followed by substrate addition measured after 5 min in presence of clobenpropit by NanoBRET saturation binding assay; settings: filed as antagonist, time 125.0 min
Histamine H3 receptor (Homo sapiens), sequence (Q9Y5N1 whole entry): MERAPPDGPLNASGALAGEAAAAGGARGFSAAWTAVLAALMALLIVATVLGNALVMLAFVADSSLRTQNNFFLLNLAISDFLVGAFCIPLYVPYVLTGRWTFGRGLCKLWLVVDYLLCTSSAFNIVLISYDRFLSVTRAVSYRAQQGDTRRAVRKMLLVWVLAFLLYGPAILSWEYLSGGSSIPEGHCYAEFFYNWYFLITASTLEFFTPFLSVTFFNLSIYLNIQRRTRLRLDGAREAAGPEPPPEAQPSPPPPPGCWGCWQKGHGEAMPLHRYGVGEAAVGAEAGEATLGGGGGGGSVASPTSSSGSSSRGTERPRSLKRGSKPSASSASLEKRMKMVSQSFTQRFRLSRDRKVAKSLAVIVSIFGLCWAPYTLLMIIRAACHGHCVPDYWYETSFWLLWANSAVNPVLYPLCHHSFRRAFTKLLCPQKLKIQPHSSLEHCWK

Histamine H1 receptor [5] = target: T1, Histamine H1 receptor; test: Binding affinity to human H1R expressed in CHO cells using Fluo-4AM as a substrate incubated for 45 mins by calcium mobilization assay based fluorometric analysis; format: cell-based; settings: filed as antagonist
Histamine H1 receptor [6] = target: T1, Histamine H1 receptor; test: Binding affinity to NLuc-tagged human H1R expressed in HEK293T cells assessed as association rate constant (kon) using furimazine as substrate measured after 90 mins by NanoBRET binding assay; format: cell-based; settings: filed as antagonist
Procedure, shortened: (§1)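 Live HEK293T cells expressing Nluc-tagged human H1R; fluorescent ligand added at several concentrations and BRET read in real time every min for 90 min at room temperature. kon and koff obtained from association kinetics; mean residence time taken as 1/koff. Values are means ± SEM of 4–5 separate experiments, each in triplicate.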

Histamine H1 receptor [7] = target: T1, Histamine H1 receptor; test: Binding affinity to NLuc-tagged human H1R expressed in HEK293T cells assessed as dissociation rate constant (koff) using furimazine as substrate measured after 90 mins by NanoBRET binding assay; format: cell-based; settings: filed as antagonist; procedure, shortened: as §1
Histamine H1 receptor [8] = target: T1, Histamine H1 receptor; test: Binding affinity to NLuc-tagged human H1R expressed in HEK293T cells at assessed as ratio of association rate constant to dissociation rate constant by NanoBRET binding assay; format: cell-based; settings: filed as antagonist
Procedure, shortened: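 Real-time NanoBRET association kinetics on Nluc-H1R HEK293T cells. Several fluorescent ligand concentrations were tested, with BRET read every min for 90 min at room temperature. pKD was derived from kon/koff. Means ± SEM from 4–5 experiments in triplicate.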

Histamine H1 receptor [9] = target: T1, Histamine H1 receptor; test: Displacement of VUF13816-based fluorescent ligand 1 from Nluc-tagged human H1R expressed in HEK293T cells assessed as fold change incubated for 2 hrs by NanoBRET competition binding assay; settings: filed as antagonist
Histamine H1 receptor [10] = target: T1, Histamine H1 receptor; test: Displacement of VUF13816-based fluorescent ligand 1 from Nluc-tagged human H1R expressed in HEK293T cells incubated for 2 hrs by NanoBRET competition binding assay
[11] = Drug localization in plasma membrane of chinese hamster CHO cells expressing YFP-tagged H1R at 1 to 25 nM incubated for 30 min by confocal microscopy; format: ADME, cell membranes, Cricetulus griseus; settings: 0.5 h, 0.025 µM, dose 1-25 nM
Procedure, shortened: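 CHO cells expressing YFP-tagged H1R were incubated for 30 min at 37 °C with fluorescent ligand at 1, 5, 10 or 25 nM, with or without 10 μM mepyramine pretreatment to define nonspecific binding. Plasma membrane versus intracellular localization was judged by confocal imaging in red and green channels. Three independent experiments.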

Row | SMILES | pKb (Histamine H1 receptor [1]) | Activity (Histamine H1 receptor [2]) | also measured
1 | CC(C)[C@H](NC(=O)CCN1CCC(Oc2ccccc2Cc2ccccc2)CC1)C(=O)N[C@@H](CO)C(=O)N[C@@H](CC(N)=O)C(=O)NCCC(=O)N[C@@H](CCCCNC(=O)CCCCC[N+]1=C(/C=C/C=C/C=C2/N(C)c3ccc(S(=O)(=O)[O-])cc3C2(C)C)C(C)(C)c2cc(S(=O)(=O)O)ccc21)C(N)=O | 5.33 | Active | 
2 | C[C@H](NC(=O)[C@H](C)NC(=O)[C@H](Cc1ccccc1)NC(=O)CCN1CCC(Oc2ccccc2Cc2ccccc2)CC1)C(=O)NCCC(=O)N[C@@H](CCCCNC(=O)CCCCC[N+]1=C(/C=C/C=C/C=C2/N(C)c3ccc(S(=O)(=O)[O-])cc3C2(C)C)C(C)(C)c2cc(S(=O)(=O)O)ccc21)C(N)=O | 6.09 | Active | 
3 | N=C(NCc1ccc(Cl)cc1)SCCCc1c[nH]cn1 |  |  | Activity [3]: Active; Activity [4]: Active
4 | C[C@@H](NC(=O)CCN1CCC(Oc2ccccc2Cc2ccccc2)CC1)C(=O)N[C@H](C)C(=O)N[C@H](C)C(=O)NCCNC(=O)CCCCCNC(=O)COc1ccc(/C=C/C2=[N+]3C(=Cc4ccc(-c5cccs5)n4[B-]3(F)F)C=C2)cc1 (stereo in doubt) |  |  | pKb (Histamine H1 receptor [5]): 8.6
5 | Cc1cc(C)n2c1C=C1C=CC(CCC(=O)NCCCC[C@H](NC(=O)CCNC(=O)[C@H](C)NC(=O)[C@H](C)NC(=O)[C@H](Cc3ccccc3)NC(=O)CCN3CCC(Oc4ccccc4Cc4ccccc4)CC3)C(N)=O)=[N+]1[B-]2(F)F ({Propanoyl(3-Pip(4-O-2-BnPh))}-FAA[βAla]K(BODIPY(FL))-NH2) | 7.46 | Active | 
6 | C[C@H](NC(=O)[C@H](C)NC(=O)[C@H](Cc1ccccc1)NC(=O)CCN1CCC(Oc2ccccc2Cc2ccccc2)CC1)C(=O)NCCC(=O)N[C@@H](CCCCNC(=O)COc1ccc(/C=C/C2=[N+]3C(=Cc4ccc(-c5cccs5)n4[B-]3(F)F)C=C2)cc1)C(N)=O ({Propanoyl(3-Pip(4-O-2-BnPh))}-FAA[βAla]K(X1)-NH2) | 8.59 | Active | K (Histamine H1 receptor [6]): 0.686 10^6/M/min; K (Histamine H1 receptor [7]): 0.014 min⁻¹; pKd (Histamine H1 receptor [8]): 7.64
7 | C[C@H](NC(=O)[C@H](C)NC(=O)[C@H](Cc1ccccc1)NC(=O)CCN1CCC(Oc2ccccc2Cc2ccccc2)CC1)C(=O)NCCC(=O)N[C@@H](CCCCNC(=O)CCC1=[N+]2C(=Cc3ccc(-c4cccs4)n3[B-]2(F)F)C=C1)C(N)=O ({Propanoyl(3-Pip(4-O-2-BnPh))}-FAA[βAla]K(X2)-NH2) | 6.44 | Active | 
8 | Cc1cc(C)n2c1C=C1C=CC(/C=C/c3ccc(OCC(=O)NCCCC[C@H](NC(=O)CCNC(=O)[C@H](C)NC(=O)[C@H](C)NC(=O)[C@H](Cc4ccccc4)NC(=O)CCN4CCC(Oc5ccccc5Cc5ccccc5)CC4)C(N)=O)cc3)=[N+]1[B-]2(F)F ({Propanoyl(3-Pip(4-O-2-BnPh))}-FAA[βAla]K(X3)-NH2) | 6.99 | Active | 
9 | CC(C)[C@H](NC(=O)CCN1CCC(Oc2ccccc2Cc2ccccc2)CC1)C(=O)N[C@@H](C)C(=O)N[C@@H](C)C(=O)N[C@H](Cc1ccccc1)C(N)=O ({Propanoyl(3-Pip(4-O-2-BnPh))}-VAA[dF]-NH2) |  |  | fold change (FC) (Histamine H1 receptor [9]): 2
10 | CC(C)[C@H](NC(=O)CCN1CCC(Oc2ccccc2Cc2ccccc2)CC1)C(=O)N[C@@H](CO)C(=O)N[C@@H](C)C(=O)N[C@H](Cc1ccccc1)C(N)=O ({Propanoyl(3-Pip(4-O-2-BnPh))}-VSA[dF]-NH2) |  |  | fold change (FC) (Histamine H1 receptor [9]): 2
11 | CC(C)[C@H](NC(=O)CCN1CCC(Oc2ccccc2Cc2ccccc2)CC1)C(=O)N[C@@H](CO)C(=O)N[C@@H](CC(N)=O)C(=O)N[C@@H](Cc1ccccc1)C(N)=O ({Propanoyl(3-Pip(4-O-2-BnPh))}-VSNF-NH2) |  |  | Ki (Histamine H1 receptor [10]): 89 nM
12 | Cc1cc(C)n2c1C=C1C=CC(CCC(=O)NCCCC[C@H](NC(=O)CCNC(=O)[C@H](CC(N)=O)NC(=O)[C@H](CO)NC(=O)[C@@H](NC(=O)CCN3CCC(Oc4ccccc4Cc4ccccc4)CC3)C(C)C)C(N)=O)=[N+]1[B-]2(F)F ({Propanoyl(3-Pip(4-O-2-BnPh))}-VSN[βAla]K(BODIPY(FL))-NH2) | 6.95 | Active | 
13 | CC(C)[C@H](NC(=O)CCN1CCC(Oc2ccccc2Cc2ccccc2)CC1)C(=O)N[C@@H](CO)C(=O)N[C@@H](CC(N)=O)C(=O)NCCC(=O)N[C@@H](CCCCNC(=O)COc1ccc(/C=C/C2=[N+]3C(=Cc4ccc(-c5cccs5)n4[B-]3(F)F)C=C2)cc1)C(N)=O ({Propanoyl(3-Pip(4-O-2-BnPh))}-VSN[βAla]K(X1)-NH2) | 8.56 | Active | K (Histamine H1 receptor [6]): 0.839 10^6/M/min; K (Histamine H1 receptor [7]): 0.014 min⁻¹; Drug uptake [11]: Active; pKd (Histamine H1 receptor [8]): 7.74
14 | CC(C)[C@H](NC(=O)CCN1CCC(Oc2ccccc2Cc2ccccc2)CC1)C(=O)N[C@@H](CO)C(=O)N[C@@H](CC(N)=O)C(=O)NCCC(=O)N[C@@H](CCCCNC(=O)CCC1=[N+]2C(=Cc3ccc(-c4cccs4)n3[B-]2(F)F)C=C1)C(N)=O ({Propanoyl(3-Pip(4-O-2-BnPh))}-VSN[βAla]K(X2)-NH2) | 6.52 | Active | 
15 | Cc1cc(C)n2c1C=C1C=CC(/C=C/c3ccc(OCC(=O)NCCCC[C@H](NC(=O)CCNC(=O)[C@H](CC(N)=O)NC(=O)[C@H](CO)NC(=O)[C@@H](NC(=O)CCN4CCC(Oc5ccccc5Cc5ccccc5)CC4)C(C)C)C(N)=O)cc3)=[N+]1[B-]2(F)F ({Propanoyl(3-Pip(4-O-2-BnPh))}-VSN[βAla]K(X3)-NH2) | 6.96 | Active | 
16 | CC(C)[C@H](NC(=O)CCN1CCC(Oc2ccccc2Cc2ccccc2)CC1)C(=O)N[C@@H](CO)C(=O)N[C@@H](CO)C(=O)N[C@H](Cc1ccccc1)C(N)=O ({Propanoyl(3-Pip(4-O-2-BnPh))}-VSS[dF]-NH2) |  |  | fold change (FC) (Histamine H1 receptor [9]): 2
17 | CC(C)[C@H](NC(=O)CCN1CCC(Oc2ccccc2Cc2ccccc2)CC1)C(=O)N[C@@H](CO)C(=O)N[C@@H](Cc1ccc(O)cc1)C(=O)N[C@@H](Cc1ccccc1)C(N)=O ({Propanoyl(3-Pip(4-O-2-BnPh))}-VSYF-NH2) |  |  | Ki (Histamine H1 receptor [10]): 437 nM
18 | CC(C)[C@H](NC(=O)CCN1CCC(Oc2ccccc2Cc2ccccc2)CC1)C(=O)N[C@@H](CO)C(=O)N[C@@H](Cc1ccc(O)cc1)C(=O)N[C@H](Cc1ccccc1)C(N)=O ({Propanoyl(3-Pip(4-O-2-BnPh))}-VSY[dF]-NH2) |  |  | fold change (FC) (Histamine H1 receptor [9]): 2
